Laboratory results: ChEMBL document CHEMBL1132468, “5-(Tryptophyl)amino-1,3-dioxoperhydropyrido[1,2-c]pyrimidine-based potent and selective CCK(1) receptor antagonists: structural modifications at the tryptophan domain” (J Med Chem, 1999)
Residues, ends and D or L forms follow the SMILES beside them.

Columns and labels:
[1] = biological target: T1, Cholecystokinin receptor type A (Rattus norvegicus, UniProt P30551); test: Binding affinity by competitive inhibition of the radioligand [3H]pCCK-8 at Cholecystokinin type A receptor from rat pancreas
T1 sequence (P30551 whole entry): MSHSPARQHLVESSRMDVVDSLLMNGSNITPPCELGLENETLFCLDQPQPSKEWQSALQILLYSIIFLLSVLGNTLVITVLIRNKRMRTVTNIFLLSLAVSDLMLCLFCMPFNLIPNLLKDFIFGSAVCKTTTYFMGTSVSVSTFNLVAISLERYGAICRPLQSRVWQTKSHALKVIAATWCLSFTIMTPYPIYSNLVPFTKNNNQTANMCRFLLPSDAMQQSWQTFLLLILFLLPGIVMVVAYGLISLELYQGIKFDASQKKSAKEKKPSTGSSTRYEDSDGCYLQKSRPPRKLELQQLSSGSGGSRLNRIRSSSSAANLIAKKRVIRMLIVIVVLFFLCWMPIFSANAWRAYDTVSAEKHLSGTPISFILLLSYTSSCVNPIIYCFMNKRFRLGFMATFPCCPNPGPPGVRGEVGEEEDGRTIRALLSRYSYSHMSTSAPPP
In short: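 Rat pancreas homogenized in Pipes HCl pH 6.5 with 30 mM MgCl2, centrifuged twice at 50000g, 4 °C. Membranes (0.2 mg protein/tube) incubated with 0.5 nM [3H]pCCK-8 plus bacitracin and soybean trypsin inhibitor (0.2 mg/mL each) for 120 min at 25 °C. Ki from displacement curves by Cheng–Prusoff. Seven concentrations in triplicate, at least three experiments.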

[2] = biological target: T2, Gastrin/cholecystokinin type B receptor (Rattus norvegicus, UniProt P30553); test: Binding affinity by competitive inhibition of the radioligand [3H]pCCK-8 at Cholecystokinin type B receptor from rat cerebral cortex membrane; format: tissue-based
T2 sequence (P30553 whole entry): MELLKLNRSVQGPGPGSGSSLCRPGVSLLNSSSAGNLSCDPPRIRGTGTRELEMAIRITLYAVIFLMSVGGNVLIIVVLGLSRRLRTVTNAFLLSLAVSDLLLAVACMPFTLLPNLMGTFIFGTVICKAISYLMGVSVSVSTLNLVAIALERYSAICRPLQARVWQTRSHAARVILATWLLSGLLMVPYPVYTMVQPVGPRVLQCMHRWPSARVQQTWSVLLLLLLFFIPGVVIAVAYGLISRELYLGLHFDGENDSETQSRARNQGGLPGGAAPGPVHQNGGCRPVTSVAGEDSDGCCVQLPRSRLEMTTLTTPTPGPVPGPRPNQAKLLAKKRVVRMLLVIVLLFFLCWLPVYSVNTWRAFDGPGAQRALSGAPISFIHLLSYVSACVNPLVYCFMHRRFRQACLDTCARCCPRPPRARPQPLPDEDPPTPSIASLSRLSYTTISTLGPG

Rattus norvegicus [3] = test: Compound (CCK1 antagonist) was administered orally for the effect of increase in plasma lipase activity induced by caerulein in rat at the dose of 0.1 mg/kg; format: functional; settings: route oral
In short: (§1)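 Caerulein pancreatitis in fasted (24 h) male Wistar rats (190–210 g): four hourly sc injections of 10 µg/kg. Antagonist dosed orally (0.25 mL/100 g; 0.1 or 1 mg/kg) 60 min before the first caerulein injection. Plasma drawn 3 h after the final injection. Amylase and lipase activities read with commercial kits, in IU/mL. Comparisons by ANOVA plus Scheffé's test against caerulein.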

Rattus norvegicus [4] = test: Compound (CCK1 antagonist) was administered intraperitoneally for the effect of increase in plasma amylase activity induced by caerulein in rat at the dose of 1 mg/kg; format: functional; settings: route intraperitoneal
In short: (§2)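 Male Wistar rats (190–210 g), fasted 24 h, given four sc caerulein injections (10 µg/kg) at hourly intervals. Antagonist given ip (0.25 mL/100 g; 0.1 or 1 mg/kg) 30 min before the first caerulein dose. Blood taken 3 h after the last injection. Plasma amylase and lipase measured by commercial kits, in IU/mL. Statistics by ANOVA with Scheffé's test against caerulein alone.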

Rattus norvegicus [5] = test: Compound (CCK1 antagonist) was administered orally for the effect of increase in plasma lipase activity induced by caerulein in rat at the dose of 1 mg/kg; format: functional; settings: route oral; in short: as §1
Rattus norvegicus [6] = test: Compound (CCK1 antagonist) was administered orally for the effect of increase in plasma amylase activity induced by caerulein in rat at the dose of 0.1 mg/kg; format: functional; settings: route oral; in short: as §1
Rattus norvegicus [7] = test: Compound (CCK1 antagonist) was administered orally for the effect of increase in plasma amylase activity induced by caerulein in rat at the dose of 1 mg/kg; format: functional; settings: route oral; in short: as §1
Rattus norvegicus [8] = test: Compound (CCK1 antagonist) was administered intraperitoneally for the effect of increase in plasma lipase activity induced by caerulein in rat at the dose of 0.1 mg/kg; format: functional; settings: route intraperitoneal; in short: as §2
Rattus norvegicus [9] = test: Compound (CCK1 antagonist) was administered intraperitoneally for the effect of increase in plasma amylase activity induced by caerulein in rat at the dose of 0.1 mg/kg; format: functional; settings: route intraperitoneal; in short: as §2
Rattus norvegicus [10] = test: Compound (CCK1 antagonist) was administered intraperitoneally for the effect of increase in plasma lipase activity induced by caerulein in rat at the dose of 1 mg/kg; format: functional; settings: route intraperitoneal; in short: as §2
Rattus norvegicus [11] = test: Compound (CCK1 antagonist) was administered orally for the effect of increase in plasma amylase activity induced by caerulein in rat.; format: functional; in short: as §1
Rattus norvegicus [12] = test: Compound (CCK1 antagonist) was administered orally for the effect of increase in plasma lipase activity induced by caerulein in rat; format: functional; in short: as §1
Rattus norvegicus [13] = test: Compound (CCK1 antagonist) was administered intraperitoneally for the effect of increase in plasma lipase activity induced by caerulein in rat
Rattus norvegicus [14] = test: Compound (CCK1 antagonist) was administered intraperitoneally for the effect of increase in plasma amylase activity induced by caerulein in rat; format: functional; in short: as §2

Structure (SMILES) | IC50 [1] [nM] | IC50 [2] [nM] | other results
O=C(N[C@@H](Cc1c[nH]c2ccccc12)C(=O)N[C@H]1CCCN2C(=O)N(Cc3ccccc3)C(=O)CC12)OC1C2CC3CC(C2)CC1C3 (single isomer, unassigned) | 340 | 3430 | –
CC(C)(C)CC(=O)N[C@@H](Cc1c[nH]c2ccccc12)C(=O)N[C@@H]1CCCN2C(=O)N(Cc3ccccc3)C(=O)CC12 (single isomer, unassigned) | 4.43 | > 10000 | Increase in plasma lipase (Rattus norvegicus [3]): 3089 IU ml-1; Increase in plasma amylase (Rattus norvegicus [4]): 28015 IU ml-1; Increase in plasma lipase (Rattus norvegicus [5]): 3375 IU ml-1; Increase in plasma amylase (Rattus norvegicus [6]): 51420 IU ml-1; Increase in plasma amylase (Rattus norvegicus [7]): 46591 IU ml-1; Increase in plasma lipase (Rattus norvegicus [8]): 2956 IU ml-1; Increase in plasma amylase (Rattus norvegicus [9]): 61102 IU ml-1; Increase in plasma lipase (Rattus norvegicus [10]): 1140 IU ml-1
N[C@@H](Cc1c[nH]c2ccccc12)C(=O)N[C@@H]1CCCN2C(=O)N(Cc3ccccc3)C(=O)C[C@H]12 | > 1000 | > 10000 | –
CC(C)(C)NC(=O)N[C@@H](Cc1c[nH]c2ccccc12)C(=O)N[C@@H]1CCCN2C(=O)N(Cc3ccccc3)C(=O)CC12 (single isomer, unassigned) | 0.91 | > 10000 | Increase in plasma lipase (Rattus norvegicus [3]): 2200 IU ml-1; Increase in plasma amylase (Rattus norvegicus [4]): 5326 IU ml-1; Increase in plasma lipase (Rattus norvegicus [5]): 1062 IU ml-1; Increase in plasma amylase (Rattus norvegicus [6]): 28939 IU ml-1; Increase in plasma amylase (Rattus norvegicus [7]): 19967 IU ml-1; Increase in plasma lipase (Rattus norvegicus [8]): 1667 IU ml-1; Increase in plasma amylase (Rattus norvegicus [9]): 27103 IU ml-1; Increase in plasma lipase (Rattus norvegicus [10]): 36 IU ml-1
CC(C)(C)OC(=O)N[C@H](CN[C@@H]1CCCN2C(=O)N(Cc3ccccc3)C(=O)C[C@H]12)Cc1c[nH]c2ccccc12 | > 1000 | > 10000 | –
CC(C)(C)OC(=O)N1Cc2[nH]c3ccccc3c2CC1C(=O)N[C@H]1CCCN2C(=O)N(Cc3ccccc3)C(=O)C[C@@H]12 (some centres undefined) | > 1000 | > 10000 | –
CN1C(=O)[C@@H](NC(=O)c2cc3ccccc3[nH]2)N=C(c2ccccc2)c2ccccc21 [DEVAZEPIDE] | – | – | Increase in plasma lipase (Rattus norvegicus [3]): 871 IU ml-1; Increase in plasma amylase (Rattus norvegicus [4]): 3650 IU ml-1; Increase in plasma lipase (Rattus norvegicus [5]): 57 IU ml-1; Increase in plasma amylase (Rattus norvegicus [6]): 7733 IU ml-1; Increase in plasma amylase (Rattus norvegicus [7]): 4578 IU ml-1; Increase in plasma lipase (Rattus norvegicus [8]): 125 IU ml-1; Increase in plasma amylase (Rattus norvegicus [9]): 8793 IU ml-1; Increase in plasma lipase (Rattus norvegicus [10]): 26 IU ml-1
CSCC[C@H](NC(=O)[C@H](Cc1c[nH]c2ccccc12)NC(=O)CNC(=O)[C@@H](NC(=O)[C@H](Cc1ccc(OS(=O)(=O)O)cc1)NC(=O)[C@H](CC(=O)O)NC(=O)[C@H](CCC(N)=O)NC(=O)[C@@H]1CCC(=O)N1)[C@@H](C)O)C(=O)N[C@@H](CC(=O)O)C(=O)N[C@@H](Cc1ccccc1)C(N)=O [CAERULIN] (HELM PEPTIDE1{[Glp].Q.D.[O=C([C@H](Cc1ccc(OS(=O)(=O)O)cc1)N[*:1])[*:2]].T.G.W.M.D.F.[am]}$$$$V2.0) | – | – | Increase in plasma amylase (Rattus norvegicus [11]): 39293 IU ml-1; Increase in plasma lipase (Rattus norvegicus [12]): 2801 IU ml-1; Increase in plasma lipase (Rattus norvegicus [13]): 3100 IU ml-1; Increase in plasma amylase (Rattus norvegicus [14]): 52101 IU ml-1
CC(C)(C)OC(=O)N[C@@H](Cc1c[nH]c2ccccc12)[C@@H](C#N)N[C@@H]1CCCN2C(=O)N(Cc3ccccc3)C(=O)CC12 (single isomer, unassigned) | 32.6 | > 10000 | –
CC(C)(C)OC(=O)N[C@@H](Cc1c[nH]c2ccccc12)[C@H](C#N)N[C@@H]1CCCN2C(=O)N(Cc3ccccc3)C(=O)CC12 (single isomer, unassigned) | 7.69 | > 10000 | –
CC(C)(C)OC(=O)N1Cc2[nH]c3ccccc3c2CC1C(=O)N[C@@H]1CCCN2C(=O)N(Cc3ccccc3)C(=O)C[C@H]12 (some centres undefined) | – | > 10000 | –
O=C(N[C@@H]1CCCN2C(=O)N(Cc3ccccc3)C(=O)C[C@@H]12)c1cc2ccccc2[nH]1.O=C(N[C@H]1CCCN2C(=O)N(Cc3ccccc3)C(=O)C[C@H]12)c1cc2ccccc2[nH]1 | > 1000 | > 10000 | –
N#C[C@@H](N[C@@H]1CCCN2C(=O)N(Cc3ccccc3)C(=O)C[C@H]12)[C@H](Cc1c[nH]c2ccccc12)NC(=O)OCc1ccccc1 | > 1000 | > 10000 | –
CC(C)(C)OC(=O)N[C@](C)(Cc1c[nH]c2ccccc12)C(=O)N[C@@H]1CCCN2C(=O)N(Cc3ccccc3)C(=O)C[C@@H]12.CC(C)(C)OC(=O)N[C@](C)(Cc1c[nH]c2ccccc12)C(=O)N[C@H]1CCCN2C(=O)N(Cc3ccccc3)C(=O)C[C@H]12 | – | > 10000 | –
CC(C)(C)OC(=O)N[C@@H](Cc1c[nH]c2ccccc12)C(=O)N[C@@H]1CCCN2C(=O)N(Cc3ccccc3)C(=O)CC12 (single isomer, unassigned) [IQM-95333] | 1.59 | > 10000 | Increase in plasma lipase (Rattus norvegicus [3]): 2837 IU ml-1; Increase in plasma amylase (Rattus norvegicus [4]): 2721 IU ml-1; Increase in plasma lipase (Rattus norvegicus [5]): 1948 IU ml-1; Increase in plasma amylase (Rattus norvegicus [6]): 37753 IU ml-1; Increase in plasma amylase (Rattus norvegicus [7]): 31205 IU ml-1; Increase in plasma lipase (Rattus norvegicus [8]): 1943 IU ml-1; Increase in plasma amylase (Rattus norvegicus [9]): 35985 IU ml-1; Increase in plasma lipase (Rattus norvegicus [10]): 112 IU ml-1
O=C(Cc1c[nH]c2ccccc12)N[C@H]1CCCN2C(=O)N(Cc3ccccc3)C(=O)C[C@@H]12.O=C(N[C@@H]1CCCN2C(=O)N(Cc3ccccc3)C(=O)C[C@H]12)c1c[nH]c2ccccc12 | > 1000 | > 10000 | –
O=C(N[C@H]1CCCN2C(=O)N(Cc3ccccc3)C(=O)C[C@@H]12)[C@H](Cc1c[nH]c2ccccc12)NC(=O)C12CC3CC(CC(C3)C1)C2 | 486 | 4390 | –
CC(C)(C)OC(=O)N[C@@](C)(Cc1c[nH]c2ccccc12)C(=O)N[C@@H]1CCCN2C(=O)N(Cc3ccccc3)C(=O)C[C@@H]12.CC(C)(C)OC(=O)N[C@@](C)(Cc1c[nH]c2ccccc12)C(=O)N[C@H]1CCCN2C(=O)N(Cc3ccccc3)C(=O)C[C@H]12 (single isomer, unassigned) | 42.4 | > 10000 | –
CC(C)(C)OC(=O)N[C@@H](Cc1c[nH]c2ccccc12)C(=O)N[C@H]1CCCN2C(=O)N(Cc3ccccc3)C(=O)C[C@@H]12 | 22.7 | 6150 | –
N#C[C@H](N[C@@H]1CCCN2C(=O)N(Cc3ccccc3)C(=O)C[C@H]12)[C@H](Cc1c[nH]c2ccccc12)NC(=O)OCc1ccccc1 | > 1000 | > 10000 | –
CC(C)(C)OC(=O)N[C@@H](Cc1ccccc1)C(=O)N[C@@H]1CCCN2C(=O)N(Cc3ccccc3)C(=O)C[C@H]12 | 65.7 | > 10000 | –
N[C@@H](Cc1c[nH]c2ccccc12)C(=O)N[C@H]1CCCN2C(=O)N(Cc3ccccc3)C(=O)C[C@@H]12 | > 1000 | > 10000 | –
